PLK1 PBD inh – Plk1 polo box domain binding inhibitors, primary screen, biochemical, fluorescence polarization; inhibition, %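 (tested at about 20 µM)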; Plk1 PBD phosphopeptide binding; Serine/threonine-protein kinase PLK1 (Homo sapiens), P53350; hit rate 0.13% among 97,000; in the data active = inhibition above about 34%, passing the limit was not always enough
PTPN22 act – LYP phosphatase activators, primary screen, biochemical, DiFMUP fluorescence, 2 µM; Tyrosine-protein phosphatase non-receptor type 22 (Homo sapiens), Q9Y2R2; hit rate 0.11% among 96,000; activation, % at 2 µM; recombinant LYP; 0 = plate median, 100 = signal doubled;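 active = activation at 2 µM above a set limit, the mean plus 5 SD, cut at about 37% in these data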
EphB4 antag – EphB4-ephrin-B2 interaction antagonists, primary screen, biochemical, TNYL-RAW peptide probe, fluorescence polarization | Ephrin type-B receptor 4 (Homo sapiens), P54760 | inhibition, % at 7 µM | EphB4 LBD / TNYL-RAW-Alexa532 peptide | hit rate 0.15% among 97,000 | AID 720, 2007;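 active = inhibition above the screen-wide mean inhibition plus 3 SD, cut at about 15% in these data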;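 note: 0% = DMSO wells and 100% = excess unlabeled TNYL-RAW peptide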
Rev-RRE block – HIV-1 Rev-RRE binding inhibitors, primary screen, biochemical, FRET, protein-RNA interaction; P05866; inhibition, % at 8 µM; AID 704, 2007; Rev peptide-RRE RNA binding; hit rate 0.79% among 97,000;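 active = inhibition above the screen-wide mean plus 3 SD, cut at about 35% in these data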;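 note: 0% = median DMSO wells and 100% = median Neomycin B control wells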
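Probe or stimulus: fluorescein-Rev peptide as binding partner; assay system: Cy5-tagged RRE RNA duplex with fluorescein-tagged Rev peptide; timing: 5 min compound–RNA preincubation, then 15 min with peptide, 25 °C; medium: HEPES pH 7.5 buffer with KCl, MgCl2, NaCl and EDTA; signal: fluorescein-to-Cy5 FRET, 480 nm excitation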
PTPN22 inh 2 – PTPN22 phosphatase inhibitors, primary screen, biochemical, DiFMUP fluorescence, 2 µM. Tyrosine-protein phosphatase non-receptor type 22 (Homo sapiens), Q9Y2R2. recombinant LYP catalytic domain. inhibition, % at 2 µM. hit rate 0.21% among 96,000;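 active = inhibition at 2 µM at or above a set limit, the screen mean plus 3 SD, cut at about 24% in these data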;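 note: 0% = DMSO with enzyme and 100% = enzyme fully blocked by orthovanadate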
PLK1 inh – human PLK1 kinase inhibitors, primary screen, biochemical, TR-FRET. inhibition, % at 10 µM. Serine/threonine-protein kinase PLK1 (Homo sapiens), P53350. hit rate 0.53% among 97,000. recombinant PLK1 kinase, TR-FRET peptide phosphorylation. AID 619, 2007;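 active = inhibition of 50% or more in the single-concentration screen; inactive = inhibition below 50%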;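 note: 0% = DMSO max control and 100% = H-89 dihydrochloride min control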
Starred values were filed as active, the others as inactive; . = no result given; [ ] = remark or other dose. An excerpt weighted towards active compounds, which were near 1.8% of everything screened.

SMILES	PLK1 PBD inh	PTPN22 act	EphB4 antag	Rev-RRE block	PTPN22 inh 2	PLK1 inh
CCCN1C(=O)/C(=C/C=C2\N(CC)c3ccccc3C2(C)C)SC1=S	-224	2	0	136*[fluorescence artefact?]	2	-21
O=c1[nH]c(CN2CCN(C/C=C/c3ccccc3)CC2)nc2cc(Cl)ccc12	-18	3	-6	11	-5	69*
CC(=O)N(C)c1ccc(NC(=O)c2ccccc2C(=O)O)cc1	1	-5	6	7	4	-4
CCC(=O)N(CC(=O)Nc1sc(C)c(C)c1C(N)=O)C1CCCCC1	40	1	-3	-1	2	-10
CC1CCCC(C)N1CC(C)(C)NS(=O)(=O)c1ccc(Cl)cc1 (stereo not drawn)	3	-2	-5	-6	2	-10
Cn1cc(Cl)c(C(=O)OCC(=O)Nc2ccccc2)n1	-4	2	15*	3	-3	-9
CCOc1ccc(-c2onc(C(F)(F)F)c2-c2cscn2)c(O)c1	-10	9	2	8	-6	-11
CCN(CC)c1ccc2c(c1)OC(N)=C(C#N)C2c1cccnc1 (stereo not drawn)	-65	8	-8	121*[fluorescence artefact?]	-8	-14
CCCCOCCCn1c(-c2ccco2)nc2nc3ccccc3nc21	9	3	3	17	-3	-13
CC(C)CCNC(=O)C1C2C=CC3(CN(Cc4ccccc4Cl)C(=O)C13)O2 (stereo not drawn)	-10	4	3	7	-6	-12
CC1Cc2ccccc2N1C(=O)C1CCCN(S(=O)(=O)c2cccc3cccnc23)C1 (stereo not drawn)	22	.	-1	10	.	55*
Cn1c(=O)c2c(nc(SCCN3CCCCC3)n2Cc2ccccc2)n(C)c1=O	-24	3	-10	5	-3	-8
O=C(CCc1nc2ccccc2c(=O)[nH]1)N1CCN(C/C=C/c2ccccc2)CC1	10	3	-9	6	-4	-6
CCCN(CCC)CCNc1c(N2CCN(C(=O)OCC)CC2)c(=O)c1=O	8	-5	1	7	5	-7
c1ccc(CCCNc2ncccn2)cc1	-5	-2	1	0	5	-8
Cc1cc2c(cc1C)-c1nnnn1C(C)(C)C2	-5	8	11	1	-10	-7
Cn1c(CSCc2ccccc2Cl)nnc1SCC(=O)Nc1nccs1	-21	1	5	9	-4	65*
Cc1ccc(S(=O)(=O)N2CCC[C@H]2C(=O)OC(C)C(=O)Nc2ncc(Cl)cc2Cl)cc1 (stereo partly drawn)	4	-9	3	10	11	-5
C=CCN1C(=O)C2(NNc3ccccc3O2)c2ccccc21 (stereo not drawn)	-61	10	-2	69*	-14	-11
Cc1nnc(SCC(=O)NC2CC2)n1CCc1ccccc1	4	1	4	6	-3	-15
COc1ccc(N2CCN(C(=O)C3CCCN(S(=O)(=O)c4cccc5cccnc45)C3)CC2)cc1 (stereo not drawn)	5	-3	3	8	2	-1
Cc1c(NCc2cc(Cl)ccc2O)c(=O)n(-c2ccccc2)n1C	-10	14	-5	-2	-12	-3
COCCn1c(CN2CCN(c3cccc(Cl)c3)CC2)nc2c1c(=O)n(C)c(=O)n2C	28	1	-5	-1	-1	-6
CCO/N=C(/C)c1c(O)c(C)c(-c2ccccc2)n(-c2ccccc2)c1=O	0	-6	-2	3	6	-11
CCCCNC(=O)C1C2C=CC3(CN(Cc4ccccc4Cl)C(=O)C13)O2 (stereo not drawn)	-7	2	16*	12	-4	-12
SMILES	PLK1 PBD inh	PTPN22 act	EphB4 antag	Rev-RRE block	PTPN22 inh 2	PLK1 inh
COc1ccc(CCn2c(C)cc(C(=O)CSc3nnc(N)s3)c2C)cc1	-2	-7	16*	-2	8	-8
Cc1cc(-n2ccnc2)n2c(nc3ccccc32)c1C#N	-7	-3	-6	21	3	-8
CN1CC=C2C(C#N)=C(N)C(C#N)(C#N)C(c3ccsc3)C2C1 (stereo not drawn)	-19	8	-3	56*	-8	3
CCOC(=O)CCSc1nc(C(C)(C)C)cc(C(F)(F)F)c1C#N	-4	0	4	10	2	-15
O=c1oc2ccccc2cc1-c1nc(-c2cccs2)cs1	-9	-2	-4	62*	0	-11
On1cnnc1-c1ccccc1	2	11	-5	4	-11	1
CCN=c1scc(C)n1/N=C/c1ccc(O)c(O)c1O	-9	-17	1	4	21	55*
O=C(O)CC(C(=O)O)N1C(=O)/C(=C/c2ccc(-c3nc4ccccc4s3)o2)SC1=S (stereo not drawn)	-24	-3	-14	52*	7	19
Cc1nn(-c2ccccc2)c2c1C(c1ccccc1)C(C#N)=C(N)O2 (stereo not drawn)	-10	1	8	9	-2	3
O=[N+]([O-])c1ccc(N/N=C\c2cccn2-c2ccccc2)nc1	-2	2	-1	41*	3	5
Cc1c(O)cc2n(c1=O)-c1ccccc1C2(C)C	-28	1	16*	8	0	-8
Cn1c(-c2c(N)n(CCCc3ccccc3)c3nc4ccccc4nc23)nc2ccccc21	-9	1	11	45*	1	-19
Cc1noc(C(=O)N2CC3(C)CC2CC(C)(C)C3)c1Cl (stereo not drawn)	12	.	0	2	.	70*
O=C(CCN1CCN(c2ccccc2)CC1)Nc1nccs1	-5	-3	5	5	5	65*
N#C/C(=C\c1cc(Cl)cc(Cl)c1O)C(=O)NC1CCCCC1	-105	-6	7	45*	11	4
CCOC(=O)/C(C#N)=C\C=C1C=CN(C)C=C1	-133	10	-12	130*[fluorescence artefact?]	-8	-33
N#Cc1cc(-c2ccccc2)cnc1Cl	8	.	4	-4	.	-6
N=C1C(c2nc3ccccc3c(=O)[nH]2)=C(O)CN1c1ccccc1	5	5	-2	2	-4	-14
c1ccc(CC2CCN(C3=Nc4cccc5cccc3c45)CC2)cc1	-51	16	-2	42*	-16	-12
COc1ccc(O)c(C(=O)c2cc(C#N)c(=O)n(-c3c(C)n(C)n(-c4ccccc4)c3=O)c2)c1	-133	-6	-7	92*[fluorescence artefact?]	6	-8
CC(=O)Nc1sc(NC(=O)c2ccc(C)cc2)nc1-c1cccs1	7	-2	-4	-4	-1	-17
O=C(O)C(=O)/C(=C\c1ccccc1)c1ccc2ccccc2n1	-19	6	0	78*	-9	-13
Cc1ccc(S(=O)(=O)N2CCOCC2)cc1C(=O)NCc1cn2ccsc2n1	-1	-2	-3	6	6	-16
